Assays:
[1] = Oral bioavailability in BALB/cAnNCrl mouse at 10 mg/kg; details: in vivo
[2] = Ratio of Cmax in BALB/cAnNCrl mouse to GI50 for human WM266.4 cells
[3] = Tmax in BALB/cAnNCrl mouse at 10 mg/kg, po; details: in vivo
[4] = Half life in BALB/cAnNCrl mouse at 10 mg/kg, po; details: in vivo
[5] = Growth inhibition of human WM266.4 cells expressing BRAF V600E mutant after 5 days by SRB assay; type: functional; details: WM 266-4, 120 h
Method in brief: (§1)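 Antiproliferative SRB assay in WM266.4 (BRAF mutant), WM1361 (NRAS mutant) and D24 (BRAF/NRAS wild-type) melanoma cells, with GI50 derived from the assay.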

[6] = target: T1, Serine/threonine-protein kinase B-raf (Homo sapiens, UniProt P15056, V600E); experiment: Inhibition of BRAF V600E mutant-mediated ERK phosphorylation in human WM266.4 cells; type: cell-based
T1 sequence (P15056 2-766 V600E limits assumed): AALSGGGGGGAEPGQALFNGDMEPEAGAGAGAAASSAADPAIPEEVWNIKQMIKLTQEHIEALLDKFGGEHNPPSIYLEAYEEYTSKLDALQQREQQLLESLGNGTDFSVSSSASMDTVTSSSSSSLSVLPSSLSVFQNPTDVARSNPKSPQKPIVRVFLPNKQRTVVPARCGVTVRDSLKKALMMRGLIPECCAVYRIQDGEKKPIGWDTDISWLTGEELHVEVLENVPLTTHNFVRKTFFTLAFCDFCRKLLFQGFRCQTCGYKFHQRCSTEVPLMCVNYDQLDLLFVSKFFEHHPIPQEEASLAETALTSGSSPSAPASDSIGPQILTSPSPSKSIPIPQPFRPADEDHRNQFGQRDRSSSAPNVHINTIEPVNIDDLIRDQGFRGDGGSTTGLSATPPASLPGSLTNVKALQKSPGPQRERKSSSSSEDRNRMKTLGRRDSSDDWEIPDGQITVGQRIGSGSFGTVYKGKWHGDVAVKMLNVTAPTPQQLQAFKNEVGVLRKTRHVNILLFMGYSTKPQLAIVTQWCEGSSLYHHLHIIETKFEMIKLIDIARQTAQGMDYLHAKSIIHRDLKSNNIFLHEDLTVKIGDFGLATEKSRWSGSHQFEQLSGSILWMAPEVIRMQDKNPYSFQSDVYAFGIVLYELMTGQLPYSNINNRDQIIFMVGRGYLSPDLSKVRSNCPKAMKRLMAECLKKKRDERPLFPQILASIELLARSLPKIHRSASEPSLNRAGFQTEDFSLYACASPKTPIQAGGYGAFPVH
Method in brief: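 Cellular IC50 for inhibition of phosphoERK formation.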

[7] = Cmax in BALB/cAnNCrl mouse at 10 mg/kg, po; details: in vivo
[8] = target: T1, Serine/threonine-protein kinase B-raf; experiment: Inhibition of B-Raf V600E mutant
Method in brief: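 Enzymatic IC50 determined in vitro against purified V600E BRAF.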

[9] = Growth inhibition of human WM1361 cells expressing NRAS mutant after 5 days by SRB assay; type: functional; details: WM1361, 120 h
Method in brief: as §1

[10] = Growth inhibition of D24 after 5 days by SRB assay; type: functional
Method in brief: as §1

[11] = Selectivity index, ratio of GI50 for human WM1361 cells to GI50 for human WM266.4 cells; type: functional
Method in brief: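 GI50 values from the SRB proliferation assay, expressed relative to the GI50 in WM266.4 (BRAF mutant) cells.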

[12] = Selectivity index, ratio of GI50 for human WM1361 cells to GI50 for human WM266.4

bioavailability [1] [%]	Tmax [3] [h]	half-life [4] [h]	IC50 [6] [nM]	Cmax [7] [µM]	IC50 [8] [nM]	Structure (SMILES)	Ratio [2]	GI50 [5] [nM]	GI50 [9] [nM]	GI50 [10] [nM]	RatioGI50 [11]	RatioGI50 [12]
24	3	5.9	24	33.6		Cc1ccc(-n2nc(C(C)(C)C)cc2NC(=O)Nc2ccc(Oc3ccnc4[nH]c(=O)cnc34)cc2F)cc1	2240	15				
13	3	3.3	55	11.7	310	Cc1ccc(-n2nc(C(C)(C)C)cc2NC(=O)Nc2ccc(Oc3ccnc4[nH]c(S)nc34)cc2F)cc1	76	154				
27	0.5	4	274	27	87	Cc1ccc(-n2nc(C(C)(C)C)cc2NC(=O)Nc2cccc(Oc3ccnc4[nH]c(=O)cnc34)c2)cc1	142	190	12000	26000	60	130
4	3		62	0.316	4	Cc1nc2c(Oc3ccc(NC(=O)Nc4cc(C(F)(F)F)ccc4F)c4ccccc34)ccnc2[nH]c1=O		36				
71	3	7.9	5	101	19	CSc1cc(Oc2ccnc3[nH]c(=O)cnc23)ccc1NC(=O)Nc1cc(C(C)(C)C)nn1-c1ccc(C)cc1	101200	1				
7	0.25	1.7	8	14.2	77	CC(C)(C)c1cc(NC(=O)Nc2ccc(Oc3ccnc4[nH]c(=O)cnc34)c3ccccc23)n(-c2ccccc2)n1	130	105				
17	0.5	6.3	96	31.9		Cc1ccc(-n2nc(C(C)(C)C)cc2NC(=O)Nc2ccc(Oc3ccnc4[nH]c(=O)cnc34)cc2)cc1	510	62				
1	3	5.4	75	5.54	90	Cc1ccc(-n2nc(C(C)(C)C)cc2NC(=O)Nc2ccc(Oc3ccnc4[nH]c(=O)c(=O)[nH]c34)cc2F)cc1	70	79				
			280		> 10000	Cc1ccc(-n2nc(C(C)(C)C)cc2NC(=O)Nc2ccc(Oc3ccnc4nc(N5CCOCC5)cnc34)cc2F)cc1		235				
			6		24	CSc1cc(Oc2ccnc3[nH]c(=O)c(C)nc23)ccc1NC(=O)Nc1cc(C(C)(C)C)nn1-c1ccc(C)cc1		3				
			36		405	CC(C)(C)c1cc(NC(=O)Nc2ccc(Oc3ccnc4nc(N)c(=O)[nH]c34)c3ccccc23)n(-c2ccccc2)n1		18				
			176		17000	Cc1ccc(-n2nc(C(C)(C)C)cc2NC(=O)Nc2ccc(Oc3ccnc4nc(C)c(=O)[nH]c34)c3ccccc23)cc1		1500				
6	0.5	1.4	280	29.5	58	CC(C)(C)c1cc(NC(=O)Nc2cccc(Oc3ccnc4[nH]c(=O)cnc34)c2)n(-c2ccccc2)n1	170	170				
			6600		246	CSc1cc(Oc2ccnc3ncc(=O)[nH]c23)ccc1NC(=O)Nc1cc(C(F)(F)F)ccc1F		5000				
			101		450	CSc1cc(Oc2ccnc3ncc(=O)[nH]c23)ccc1NC(=O)Nc1cc(C(C)(C)C)nn1-c1ccccc1		27				
			11		51	Cc1ccc(-n2nc(C(C)(C)C)cc2NC(=O)Nc2ccc(Oc3ccnc4c3NCC(=O)N4)cc2F)cc1		34				
			750		8200	CC(C)(C)c1cc(NC(=O)Nc2ccc(Oc3ccnc4nc(N5CCOCC5)cnc34)cc2F)n(-c2ccccc2)n1		428				
			8500		1080	O=C(Nc1cc(C(F)(F)F)ccc1F)Nc1ccc(Oc2ccnc3nc(C(F)(F)F)c(=O)[nH]c23)c2ccccc12		10000				
			10		80	Cc1ccc(-n2nc(C(C)(C)C)cc2NC(=O)Nc2ccc(Oc3ccnc4[nH]c(=O)cnc34)c3ccccc23)cc1		80				

bioavailability [1] [%]	Tmax [3] [h]	half-life [4] [h]	IC50 [6] [nM]	Cmax [7] [µM]	IC50 [8] [nM]	Structure (SMILES)	Ratio [2]	GI50 [5] [nM]	GI50 [9] [nM]	GI50 [10] [nM]	RatioGI50 [11]	RatioGI50 [12]
			590		3	CSc1cc(Oc2ccnc3[nH]c(=O)c(=O)[nH]c23)ccc1NC(=O)Nc1ccc(Cl)c(C(F)(F)F)c1		220				
			273		190	CC(C)(C)c1cc(NC(=O)Nc2ccc(Oc3ccnc4[nH]c(=O)c(=O)[nH]c34)cc2F)n(-c2ccccc2)n1		299				
			1550		30	Nc1nc2c(Oc3ccc(NC(=O)Nc4cc(C(F)(F)F)ccc4F)c(F)c3)ccnc2[nH]c1=O		1550				
			750		4100	CN1CCN(c2cnc3c(Oc4ccc(NC(=O)Nc5cc(C(C)(C)C)nn5-c5ccccc5)c(F)c4)ccnc3n2)CC1		417				
			590		3	Cc1nc2c(Oc3ccc(NC(=O)Nc4cc(C(F)(F)F)ccc4F)c(F)c3)ccnc2[nH]c1=O		850				
			3500		54	O=C1CNc2nccc(Oc3ccc(NC(=O)Nc4cc(C(F)(F)F)ccc4F)cc3)c2N1		1690				
			> 10000		134	O=C(Nc1cc(C(F)(F)F)ccc1F)Nc1ccc(Oc2ccnc3[nH]c(=O)c(C(F)(F)F)nc23)c2ccccc12		> 10000				
			550		2	CSc1cc(Oc2ccnc3[nH]c(=O)c(=O)[nH]c23)ccc1NC(=O)Nc1cc(C(F)(F)F)ccc1F		190				
			7		85	CC(C)(C)c1cc(NC(=O)Nc2ccc(Oc3ccnc4[nH]c(=O)c(N)nc34)c3ccccc23)n(-c2ccccc2)n1		9				
			8		67	Cc1nc2c(Oc3ccc(NC(=O)Nc4cc(C(C)(C)C)nn4-c4ccccc4)c4ccccc34)ccnc2[nH]c1=O		57				
			780		4	O=C(Nc1ccc(Oc2ccnc3[nH]c(=O)cnc23)cc1F)Nc1cc(C(F)(F)F)ccc1F		1300				
			8500		42	O=C(Nc1ccc(Oc2ccnc3[nH]cnc23)cc1F)Nc1cc(C(F)(F)F)ccc1F		4850				
			> 100000		105	O=C(Nc1cccc(Oc2ccnc3ncc(=O)[nH]c23)c1)Nc1cc(C(F)(F)F)ccc1F		6100				
			70		222	Cc1ccc(-n2nc(C(C)(C)C)cc2NC(=O)Nc2ccc(Oc3ccnc4nc(N)c(=O)[nH]c34)cc2F)cc1		128				
			600		5	O=C(Nc1ccc(Oc2ccnc3[nH]c(=O)c(=O)[nH]c23)cc1F)Nc1cc(C(F)(F)F)ccc1F		1450				
			20000		258	Cc1nc2nccc(Oc3ccc(NC(=O)Nc4cc(C(F)(F)F)ccc4F)c(F)c3)c2[nH]c1=O		2700				
			620		17	Cn1nc(C(C)(C)C)cc1NC(=O)Nc1ccc(Oc2ccnc3[nH]c(=O)cnc23)cc1F		760				
			141		3000	Cc1nc2nccc(Oc3ccc(NC(=O)Nc4cc(C(C)(C)C)nn4-c4ccccc4)c4ccccc34)c2[nH]c1=O		95				
